According to ChEMBL document CHEMBL1687810, “Oritavancin disrupts membrane integrity of Staphylococcus aureus and vancomycin-resistant enterococci to effect rapid bacterial killing” (2010):
Converted amounts (≈) assume the structure as drawn. The source made the active and inactive calls.

What was measured:
Staphylococcus aureus [1] = test: Induction of membrane depolarization in heterogeneous vancomycin-intermediate resistant Staphylococcus aureus ATCC 700698 using DiSC3(5) dye by fluorimetric assay; assay type: functional, organism-based
Staphylococcus aureus [2] = test: Increase in membrane permeability in heterogeneous vancomycin-intermediate resistant Staphylococcus aureus ATCC 700698 using SYTO9 staining by fluorimetric assay; assay type: functional, organism-based
Staphylococcus aureus [3] = test: Bactericidal activity against heterogeneous vancomycin-intermediate resistant Staphylococcus aureus ATCC 700698 assessed as reduction in bacterial count at 4 ug/ml within 30 mins; assay type: functional
Summary of the method: (§1)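 Short-duration time-kill of hVISA ATCC 700698 under conditions similar to the membrane assays, without polysorbate-80, with drug at 4, 8 or 16 μg/ml; viable counts as change in log CFU from time zero over 30 min. Bactericidal defined as ≥3 log CFU decrease; detection limit 200 CFU; three independent experiments.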

Staphylococcus aureus [4] = test: Bactericidal activity against heterogeneous vancomycin-intermediate resistant Staphylococcus aureus ATCC 700698 assessed as reduction in bacterial count at 8 ug/ml within 30 mins; assay type: functional; summary of the method: as §1
Staphylococcus aureus [5] = test: Bactericidal activity against heterogeneous vancomycin-intermediate resistant Staphylococcus aureus ATCC 700698 assessed as reduction in bacterial count at 16 ug/ml within 30 mins; assay type: functional; summary of the method: as §1
Staphylococcus aureus [6] = test: Antimicrobial activity against heterogeneous vancomycin-intermediate resistant Staphylococcus aureus ATCC 700698; assay type: functional
Staphylococcus aureus [7] = test: Antimicrobial activity against vancomycin-intermediate resistant Staphylococcus aureus; assay type: functional
Staphylococcus aureus [8] = test: Antimicrobial activity against vancomycin-resistant Staphylococcus aureus; assay type: functional
Enterococcus = test: Antimicrobial activity against vancomycin-resistant Enterococcus; assay type: functional
Staphylococcus aureus [9] = test: Antimicrobial activity against heterogeneous vancomycin-intermediate resistant Staphylococcus aureus; assay type: functional
Staphylococcus aureus [10] = test: Induction of membrane depolarization in heterogeneous vancomycin-intermediate resistant Staphylococcus aureus ATCC 700698 at 16 ug/mL using DiSC3(5) dye by fluorimetric assay; assay type: functional, organism-based
Staphylococcus aureus [11] = test: Increase in membrane permeability in heterogeneous vancomycin-intermediate resistant Staphylococcus aureus ATCC 700698 at 16 ug/mL using SYTO9 staining by fluorimetric assay; assay type: functional, organism-based
Staphylococcus aureus [12] = test: Bactericidal activity against heterogeneous vancomycin-intermediate resistant Staphylococcus aureus ATCC 700698 at 16 ug/ml within 30 mins; assay type: functional, organism-based; summary of the method: as §1

Row | SMILES | Activity (Staphylococcus aureus [1]) | Activity (Staphylococcus aureus [2]) | log10cfu (Staphylococcus aureus [3]) | log10cfu (Staphylococcus aureus [4]) | log10cfu (Staphylococcus aureus [5]) | MIC (Staphylococcus aureus [6]) | MIC (Staphylococcus aureus [7]) | MIC (Staphylococcus aureus [8]) | MIC (Enterococcus) | MIC (Staphylococcus aureus [9]) | Activity (Staphylococcus aureus [10]) | Activity (Staphylococcus aureus [11]) | Activity (Staphylococcus aureus [12])
1 | CN[C@H](CC(C)C)C(=O)N[C@H]1C(=O)N[C@@H](CC(N)=O)C(=O)N[C@H]2C(=O)N[C@H]3C(=O)N[C@H](C(=O)N[C@H](C(=O)O)c4cc(O)cc(O)c4-c4cc3ccc4O)[C@H](O[C@H]3C[C@](C)(N)[C@@H](O)[C@H](C)O3)c3ccc(c(Cl)c3)Oc3cc2cc(c3O[C@@H]2O[C@H](CO)[C@@H](O)[C@H](O)[C@H]2O[C@H]2C[C@](C)(NCc3ccc(-c4ccc(Cl)cc4)cc3)[C@@H](O)[C@H](C)O2)Oc2ccc(cc2Cl)[C@H]1O [ORITAVANCIN] | Dose-dependent effect | Dose-dependent effect | >=3 | >=3 | >=3 | 1 µg/mL (≈ 0.558 µM) | 0.25 µg/mL (≈ 0.139 µM) | 0.25 µg/mL (≈ 0.139 µM) | 0.25 µg/mL (≈ 0.139 µM) | 0.25 µg/mL (≈ 0.139 µM) |  |  | 
2 | CN[C@H](CC(C)C)C(=O)N[C@H]1C(=O)N[C@@H](CC(N)=O)C(=O)N[C@H]2C(=O)N[C@H]3C(=O)N[C@H](C(=O)N[C@H](C(=O)O)c4cc(O)cc(O)c4-c4cc3ccc4O)[C@H](O)c3ccc(c(Cl)c3)Oc3cc2cc(c3O[C@@H]2O[C@H](CO)[C@@H](O)[C@H](O)[C@H]2O[C@H]2C[C@](C)(N)[C@H](O)[C@H](C)O2)Oc2ccc(cc2Cl)[C@H]1O |  |  |  |  |  |  |  |  |  |  | inactive | inactive | inactive
3 | CN[C@H](CC(C)C)C(=O)N[C@H]1C(=O)N[C@@H](CC(N)=O)C(=O)N[C@H]2C(=O)N[C@H]3C(=O)N[C@H](C(=O)N[C@H](C(=O)O)c4cc(O)cc(O)c4-c4cc3ccc4O)[C@H](O[C@H]3C[C@](C)(N)[C@@H](O)[C@H](C)O3)c3ccc(c(Cl)c3)Oc3cc2cc(c3O[C@@H]2O[C@H](CO)[C@@H](O)[C@H](O)[C@H]2O[C@H]2C[C@](C)(N)[C@@H](O)[C@H](C)O2)Oc2ccc(cc2Cl)[C@H]1O [CHLOROEREMOMYCIN] |  |  |  |  |  | 1 µg/mL (≈ 0.628 µM) |  |  |  |  | inactive | inactive | inactive
